An excerpt weighted towards active compounds, which were near 1.8% of everything screened.
MC4R antagonist: antagonists of human melanocortin 4 receptor (MC4R) | P32245 | MC4R-expressing cells, MTII-stimulated cAMP, LANCE TR-FRET | inhibition, % at 6.5 µM | 0.48% of 360,000 active | AID 540295;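 active means inhibition above its plate's cutoff, the mean of tested wells on that plate plus 3 SD, cut at about 29% in these data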
Target sequence (P32245 whole entry, looked up): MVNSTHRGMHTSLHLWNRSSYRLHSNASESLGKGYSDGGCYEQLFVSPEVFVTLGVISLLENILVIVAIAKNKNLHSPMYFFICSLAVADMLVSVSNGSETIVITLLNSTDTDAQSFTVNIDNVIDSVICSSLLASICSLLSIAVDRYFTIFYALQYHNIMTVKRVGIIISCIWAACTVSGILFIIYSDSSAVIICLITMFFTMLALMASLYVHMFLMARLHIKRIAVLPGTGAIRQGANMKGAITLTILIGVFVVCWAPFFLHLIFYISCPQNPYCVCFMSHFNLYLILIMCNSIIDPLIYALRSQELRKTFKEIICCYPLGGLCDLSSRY
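Test system: U2OS cells stably expressing human melanocortin 4 receptor (MC4R); also added: Melanotan II challenge; compound: 6.5 µM single dose; timing: 30-min compound preincubation, 1-h Melanotan II challenge, 1-h detection, room temperature; signal: Eu-cAMP/anti-cAMP TR-FRET, emission 671 nm; repeats: one well per compound, no replicates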
NOD2 RIPK2 PPI: NOD2-RIPK2 protein interaction inhibition; 0.38% of 360,000 active; O43353; CHO BLA complementation NOD2-RIPK2, CCF4 ratio; AID 624267; inhibition, % at 4.98 µM; in the data active means inhibition above about 21%
TLR4 MyD88 comp: TLR4-MyD88 interaction inhibition in cells. O00206+Q99836. HeLa CL3-4 TLR4/MyD88 BLA complementation, FRET ratio. inhibition, % at 8.4 µM. 0.18% of 200,000 active. AID 861; in the data active means inhibition above about 25%
TLR9-MyD88 block: TLR9-MyD88 interaction inhibition | 0.21% of 340,000 active | CHO BLA complementation TLR9-MyD88, CCF4 FRET ratio | inhibition, % at 4.98 µM | Q9NR96+Q99836;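 active means inhibition above the mean over all tested compounds plus 3 SD, cut at about 21% in these data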
MC4R ag barr: activates human MC4R beta-arrestin recruitment; P32245; U2OS MC4R beta-arrestin complementation, luminescence; percent of melanotan II response, DMSO zero; activation, % at 8.9 µM; 0.98% of 360,000 active; AID 540308;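 active means activation above a per-plate cutoff, the mean activation of sample wells on that plate plus 3 SD, cut at about 8% in these data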
MC4R barr conf: human MC4R beta-arrestin agonism confirmation; U2OS MC4R beta-arrestin recruitment, luminescence; scaled DMSO 0%, Melanotan II 100%; shares compounds with MC4R ag barr; 31% of 2,400 active; activation, % at 8.9 µM;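 active means mean activation across replicates above the hit cutoff set in the earlier primary screen, cut at about 8% in these data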
MOR DOR agonist: counter-screen for MC4R agonists: agonists of mu-delta opioid heterodimer | shares compounds with MC4R ag barr | U2OS PathHunter beta-arrestin, beta-gal luminescence; percent of deltorphin B response, DMSO zero | activation, % at 9.2 µM | 5.8% of 2,400 active | AID 602194;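 active means mean activation across replicates exceeds the hit threshold derived in the earlier primary screen, cut at about 18% in these data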
Hits are given with their value; n = inactive; x = no result given.

SMILES	MC4R antagonist	NOD2 RIPK2 PPI	TLR4 MyD88 comp	TLR9-MyD88 block	MC4R ag barr	MC4R barr conf	MOR DOR agonist
O=C1CCCC/C=C\C[C@H](CC(=O)N(CCO)Cc2ccccc2)C(=O)N2CCC[C@@H]2CO1	n	n	x	n	n	x	x
O=C(CCC1CCCN(Cc2cccc(Cl)c2)C1)NCc1ccccc1F (centres undefined)	n	n	x	n	n	x	x
O=C1c2ccccc2C(=O)N1Nc1ccccc1	n	n	n	n	n	x	x
Cc1ccc(C(=O)NCC(=O)OCC(=O)c2cc(C)n(Cc3ccco3)c2C)cc1	n	n	n	n	n	x	x
Cc1cc(SCC(=O)OC/C(O)=C(\C#N)c2nc3ccccc3[nH]2)c(C)cc1Br	n	n	n	n	n	x	x
O=C(NN=Cc1cc(Cl)ccc1[N+](=O)[O-])c1cccc2ccccc12	n	n	x	n	10.6	n	n
CCC(C)(C)NC(=O)C(c1ccc(C)cc1)N(Cc1ccco1)C(=O)Cn1nnc2ccccc21 (centres undefined)	n	n	n	n	9.9	n	n
O=C(Nc1c(Cl)cccc1Cl)c1ccc(-c2ccccc2)cc1	n	n	n	n	21	n	n
CC(C)(C)C(=O)NC(=S)Nc1sc2c(c1C#N)CCCCC2	n	n	n	n	17	n	n
Cc1cc(Nc2ccc(F)c(F)c2)nc(-c2ccccc2O)n1	n	n	x	n	14.2	n	n
COc1ccc(NC(=O)COC(=O)c2ccc(OCc3ccccc3Cl)c(OC)c2)c(OC)c1	n	n	n	n	n	x	x
Cc1nn(Cc2ccccc2Cl)c(C)c1C(=O)NCCN1C(=O)S/C(=C\c2ccccc2)C1=O	n	n	n	n	20.5	11.7	n
O=C(CC1C(=O)NCCN1Cc1cccc(F)c1)NC1CCCCC1 (centres undefined)	n	n	x	n	n	x	x
O=C(CCCCCn1c(=S)[nH]c2ccc(N3CCOCC3)cc2c1=O)NCc1cccc(Cl)c1	n	n	n	n	9.8	n	n
Brc1ccccc1-c1csnn1	n	n	n	n	n	x	x
CC(=O)Oc1ccc(N2C(=O)C3C4C=CC(CO)(O4)C3C2=O)cc1 (centres undefined)	n	n	n	n	n	x	x
CC(C)C[C@H]1CNC(=O)C(=O)N1C[C@@H]1CCCN1C[C@H](CC(C)C)N1C[C@H](Cc2ccc(O)cc2)N(CCc2ccccc2)C(=O)C1=O	x	n	x	x	x	x	x
O=C(/C=C/c1ccc(Cl)cc1)Nc1ccc(N2CCOCC2)cc1	n	n	n	n	n	x	x
CCOc1ccc(N2C(=O)C(=O)/C(=C(/O)c3ccccc3)C2c2ccccc2[N+](=O)[O-])cc1 (centres undefined)	n	n	x	n	n	x	x
C/C(=N/NC(=O)CSCc1ccc(Cl)cc1)c1cccc(NC(=O)c2ccccc2)c1	n	n	n	n	22	n	n
Cc1cc(C)cc(-n2nnnc2SCC(=O)Nc2nc(-c3ccc(Cl)cc3)cs2)c1	n	n	n	n	27	n	n
Cc1ccc(-c2nc3ccccc3nc2-c2ccccc2)cc1	n	n	x	n	n	x	x
COc1cc(-c2nnc3sc(Cc4ccc(Cl)cc4)nn23)cc(OC)c1OC	n	n	x	n	14	11	n
O=C(Nc1ccccc1)Nc1ccc2ccccc2n1	n	n	x	n	12	n	n
Cc1ccc(C(=O)NC(=S)Nc2ccc(NC(=O)c3cccs3)cc2)cc1[N+](=O)[O-]	n	n	n	n	29	n	n
Cc1sc(NC(=O)C2CSC3(C)CCC(=O)N23)nc1-c1ccccc1 (centres undefined)	n	n	x	n	n	x	x
CCOC(=O)N=Nc1c(O)n(C)c2ccccc12	n	n	n	n	n	x	x
O=C1/C(=C\c2c(NCCOCCO)nc3ccccn3c2=O)SC(=S)N1Cc1ccco1	n	n	x	n	10	n	n
C/C(=N\N=C1\NC(=O)C(CC(=O)Nc2ccc(C)c(Cl)c2)S1)C(C)(C)C (centres undefined)	n	n	n	n	16	n	n
CC(NCc1ccc(-c2ccccc2)cc1)C(O)c1ccccc1 (centres undefined)	n	n	n	n	n	x	x

Assay outcomes as filed in PubChem BioAssay.
